System: Human immunodeficiency virus 1
Experiment: Antiviral activity against HIV1 3B infected in human CEM cells assessed as inhibition of virus-induced syncytium formation after 4 to 5 days by microscopic analysis
Type: functional, organism-based
Details: Human immunodeficiency virus 1, 3B, CCRF-CEM
Procedure, shortened: (§1)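 CEM cells (~3 × 10^5 cells/mL) infected with 100 CCID50 per mL of HIV-1(IIIB) or HIV-2(ROD), with compound dilutions; 4–5 days at 37 °C, humidified CO2 atmosphere. Giant (syncytium) cell formation scored microscopically; EC50 is the concentration inhibiting giant cell formation by 50%.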
For CN(C)c1nc(N)nc2c1ncn2C[C@@H](CF)OCP(=O)(O)O, the EC50 was > 255 µM. With CCCNc1nc(N)nc2c1ncn2C[C@H](CF)OCP(=O)(O)O the EC50 was 41.4 µM. With CCN(CC)c1nc(N)nc2c1ncn2C[C@H](CF)OCP(=O)(O)O the EC50 was > 100 µM. Work on Nc1nc(NC2CC2)c2ncn(C[C@@H](CF)OCP(=O)(O)O)c2n1 yielded an EC50 of 25.5 µM. In the case of CN(C)CCNc1nc(N)nc2c1ncn2C[C@H](CF)OCP(=O)(O)O, the EC50 is reported as > 53 µM. With C[C@H](Cn1cnc2c(N)ncnc21)OCP(=O)(O)O [TENOFOVIR ANHYDROUS] the EC50 was 4.6 µM. Work on CN(C)c1nc(N)nc2c1ncn2C[C@H](CF)OCP(=O)(O)O yielded an EC50 of 51.7 µM.

System: Human immunodeficiency virus 2
Experiment: Antiviral activity against HIV2 ROD infected in human CEM cells assessed as inhibition of virus-induced syncytium formation after 4 to 5 days by microscopic analysis
Type: functional, organism-based
Details: Human immunodeficiency virus 2, ISOLATE ROD, CCRF-CEM
Procedure, shortened: as §1
Compound CN(C)c1nc(N)nc2c1ncn2C[C@@H](CF)OCP(=O)(O)O has an EC50 of 115 µM. Work on CCCNc1nc(N)nc2c1ncn2C[C@H](CF)OCP(=O)(O)O yielded an EC50 of 22.4 µM. In the case of CCN(CC)c1nc(N)nc2c1ncn2C[C@H](CF)OCP(=O)(O)O, the EC50 is reported as > 100 µM. Compound Nc1nc(NC2CC2)c2ncn(C[C@@H](CF)OCP(=O)(O)O)c2n1 has an EC50 of 11.1 µM. Compound C[C@H](Cn1cnc2c(N)ncnc21)OCP(=O)(O)O [TENOFOVIR ANHYDROUS] has an EC50 of 3.2 µM. CN(C)c1nc(N)nc2c1ncn2C[C@H](CF)OCP(=O)(O)O gave an EC50 of 103 µM.

System: Moloney murine sarcoma virus
Experiment: Antiviral against Moloney murine sarcoma virus infected in mouse C3H/3T3 cells assessed as inhibition of virus-induced cell transformation after 6 days post infection by microscopic analysis
Type: functional, organism-based
Details: C3H/3T3, 144 h
Procedure, shortened: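 Murine embryo fibroblast C3H/3T3 monolayers infected with 75 focus-forming units of MSV, with test compound; transformation examined microscopically at day 6 postinfection. EC50 is the concentration inhibiting MSV-induced transformation by 50%.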
CN(C)c1nc(N)nc2c1ncn2C[C@@H](CF)OCP(=O)(O)O showed an EC50 of 45 µM. For CCCNc1nc(N)nc2c1ncn2C[C@H](CF)OCP(=O)(O)O, the EC50 was > 100 µM. With CCN(CC)c1nc(N)nc2c1ncn2C[C@H](CF)OCP(=O)(O)O the EC50 was > 100 µM. For Nc1nc(NC2CC2)c2ncn(C[C@@H](CF)OCP(=O)(O)O)c2n1, the EC50 was 6.9 µM. With CN(C)c1nc(N)nc2c1ncn2C[C@H](CF)OCP(=O)(O)O the EC50 was > 20 µM.

System: Human immunodeficiency virus 1
Experiment: Antiviral activity against HIV1 infected in human MT4 cells assessed as inhibition of virus-induced cytopathicity
Type: functional, organism-based
Details: Human immunodeficiency virus 1, MT4
With Nc1nc(O)c2ncn(C[C@H](CF)OCP(=O)(O)O)c2n1 the EC50 was 5.9 µM. For Nc1nc(O)c2ncn(C[C@@H](CF)OCP(=O)(O)O)c2n1, the EC50 was 3.9 µM. For Nc1nc(N)c2ncn(C[C@@H](CF)OCP(=O)(O)O)c2n1, the EC50 was 15 µM. Nc1nc(N)c2ncn(C[C@H](CF)OCP(=O)(O)O)c2n1 gave an EC50 of 4.3 µM.

System: not listed separately
Experiment: Cytotoxicity against human MT4 cells
Type: cell-based
Details: not given
In the case of Nc1nc(O)c2ncn(C[C@H](CF)OCP(=O)(O)O)c2n1, the CC50 is reported as > 300 µM. In the case of Nc1nc(O)c2ncn(C[C@@H](CF)OCP(=O)(O)O)c2n1, the CC50 is reported as 103 µM. With Nc1nc(N)c2ncn(C[C@@H](CF)OCP(=O)(O)O)c2n1 the CC50 was > 300 µM. In the case of Nc1nc(N)c2ncn(C[C@H](CF)OCP(=O)(O)O)c2n1, the CC50 is reported as > 300 µM.

System: not listed separately
Experiment: Cytotoxicity against human CEM cells assessed as inhibition of cell proliferation after 72 hrs by coulter counter analysis
Type: cell-based, CCRF-CEM
Details: not given
Procedure, shortened: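 CEM cells, (5–7.5) × 10^4 per well, with test compound, grown 72 h at 37 °C in humidified CO2 atmosphere; cells counted by Coulter counter. IC50 is the concentration inhibiting proliferation by 50%.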
For CN(C)c1nc(N)nc2c1ncn2C[C@@H](CF)OCP(=O)(O)O, the CC50 at 72 h was > 255 µM. With CCCNc1nc(N)nc2c1ncn2C[C@H](CF)OCP(=O)(O)O the CC50 at 72 h was > 276 µM. For CCN(CC)c1nc(N)nc2c1ncn2C[C@H](CF)OCP(=O)(O)O, the CC50 at 72 h was > 100 µM. With Nc1nc(NC2CC2)c2ncn(C[C@@H](CF)OCP(=O)(O)O)c2n1 the CC50 at 72 h was > 278 µM. In the case of CN(C)CCNc1nc(N)nc2c1ncn2C[C@H](CF)OCP(=O)(O)O, the CC50 at 72 h is reported as > 53 µM. With C[C@H](Cn1cnc2c(N)ncnc21)OCP(=O)(O)O [TENOFOVIR ANHYDROUS] the CC50 at 72 h was > 250 µM. With CN(C)c1nc(N)nc2c1ncn2C[C@H](CF)OCP(=O)(O)O the CC50 at 72 h was > 287 µM.

System: not listed separately
Experiment: Cytotoxicity against human CEM cells assessed as minimum concentration required for morphological alteration by microscopic analysis
Type: cell-based, CCRF-CEM
Details: not given
In the case of CN(C)c1nc(N)nc2c1ncn2C[C@@H](CF)OCP(=O)(O)O, the MCC is reported as > 100 µM. For CCCNc1nc(N)nc2c1ncn2C[C@H](CF)OCP(=O)(O)O, the MCC was > 100 µM. In the case of CCN(CC)c1nc(N)nc2c1ncn2C[C@H](CF)OCP(=O)(O)O, the MCC is reported as > 100 µM. For Nc1nc(NC2CC2)c2ncn(C[C@@H](CF)OCP(=O)(O)O)c2n1, the MCC was > 100 µM. For C[C@H](Cn1cnc2c(N)ncnc21)OCP(=O)(O)O [TENOFOVIR ANHYDROUS], the MCC was > 100 µM. For CN(C)c1nc(N)nc2c1ncn2C[C@H](CF)OCP(=O)(O)O, the MCC was ≥ 100 µM.

Biological target: N6-methyl-AMP deaminase, ADAL (Homo sapiens) (UniProt Q6DHV7)
Sequence (Q6DHV7 whole entry, looked up): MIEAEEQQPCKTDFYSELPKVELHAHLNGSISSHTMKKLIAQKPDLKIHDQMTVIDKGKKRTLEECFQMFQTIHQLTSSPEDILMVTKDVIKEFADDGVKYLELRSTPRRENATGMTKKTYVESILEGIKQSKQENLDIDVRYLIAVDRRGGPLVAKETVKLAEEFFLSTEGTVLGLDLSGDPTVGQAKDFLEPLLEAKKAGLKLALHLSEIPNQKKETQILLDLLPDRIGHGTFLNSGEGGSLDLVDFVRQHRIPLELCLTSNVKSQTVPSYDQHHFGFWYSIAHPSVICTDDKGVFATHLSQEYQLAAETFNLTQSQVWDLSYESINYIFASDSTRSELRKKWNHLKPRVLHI
Experiment: Activity at human recombinant N6-methyl-AMP deaminase assessed as reaction rate after 60 mins by HPLC analysis
Details: not given
In the case of CN(C)c1nc(N)nc2c1ncn2C[C@@H](CF)OCP(=O)(O)O, the Activity is reported as 8.07 nmol/min/mg. CCCNc1nc(N)nc2c1ncn2C[C@H](CF)OCP(=O)(O)O gave an Activity of 4.17 nmol/min/mg. In the case of Nc1nc(NC2CC2)c2ncn(C[C@@H](CF)OCP(=O)(O)O)c2n1, the Activity is reported as 1.98 nmol/min/mg. CN(C)c1nc(N)nc2c1ncn2C[C@H](CF)OCP(=O)(O)O showed an Activity of 23.6 nmol/min/mg.

From ChEMBL document CHEMBL1765040, “Synthesis and antiviral activity of N9-[3-fluoro-2-(phosphonomethoxy)propyl] analogues derived from N6-substituted adenines and 2,6-diaminopurines” (Bioorg Med Chem, 2011)
